# Test results published in ChEMBL document CHEMBL1142740, “Pyrroloquinolone PDE5 inhibitors with improved pharmaceutical profiles for clinical studies on erectile dysfunction” (J Med Chem, 2005).
# Legend:
# RFL-6 [1] = experiment: Ratio of inhibitory constant against phosphodiesterase 3 and phosphodiesterase 5 in rat fetal lung fibroblast (RFL-6) cells; type: cell-based
# [2] = molecular target: T1, cGMP-specific 3',5'-cyclic phosphodiesterase (Rattus norvegicus, UniProt O54735); experiment: Inhibition of phosphodiesterase 5 in rat fetal lung fibroblast (RFL-6) cells; type: cell-based
# RFL-6 [3] = experiment: Ratio of inhibitory constant against phosphodiesterase 2 and phosphodiesterase 5 in rat fetal lung fibroblast (RFL-6) cells; type: cell-based
# RFL-6 [4] = experiment: Ratio of inhibitory constant against rod phosphodiesterase 6 and phosphodiesterase 5 in rat fetal lung fibroblast (RFL-6) cells; type: cell-based
# RFL-6 [5] = experiment: Ratio of inhibitory constant against cone phosphodiesterase 6 and phosphodiesterase 5 in rat fetal lung fibroblast (RFL-6) cells; type: cell-based
# RFL-6 [6] = experiment: Ratio of inhibitory constant against phosphodiesterase 4 and phosphodiesterase 5 in rat fetal lung fibroblast (RFL-6) cells; type: cell-based
# RFL-6 [7] = experiment: Ratio of inhibitory constant against phosphodiesterase 1 and phosphodiesterase 5 in rat fetal lung fibroblast (RFL-6) cells; type: cell-based
# Canis familiaris = experiment: Effect on intracavernosal pressure after i.v. administration in electrically stimulated dogs; type: functional; conditions: Canis lupus familiaris, iv
# [8] = Oral bioavailability in monkey was determined; type: ADME, organism-based; conditions: cercopithecidae, in vivo
# Procedure, shortened: (§1)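 Male Sprague-Dawley rats, male beagle dogs and male rhesus monkeys, three per group. The oral arm received 30 mg/kg in 0.5% methylcellulose; the iv arm received 3.0 mg/kg in 20% HPBCD. Blood was drawn at 0, 0.5, 1, 2, 4, 6 and 24 h, and plasma drug was quantified by LC/MS. Bioavailability is reported as value and standard deviation.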
# [9] = Oral bioavailability in dog; type: ADME, organism-based, Canis lupus familiaris; conditions: in vivo; procedure, shortened: as §1
# [10] = molecular target: cGMP-specific 3',5'-cyclic phosphodiesterase (Rattus norvegicus) (UniProt O54735); experiment: pKa value for phosphodiesterase 5 in rat fetal lung fibroblast (RFL-6) cells; type: functional, cell-based
# RFL-6 [11] = experiment: Ratio of binding affinity towards phosphodiesterase 4 and phosphodiesterase 5 in rat fetal lung fibroblast (RFL-6) cells; type: cell-based
# [12] = (§2) Oral bioavailability in rat; type: ADME, organism-based; conditions: in vivo; procedure, shortened: as §1
# [13] = as §2; type: ADME, organism-based; conditions: in vivo; procedure, shortened: as §1; remark: listed apart in the source
# [14] = molecular target: cGMP-specific 3',5'-cyclic phosphodiesterase (Rattus norvegicus) (UniProt O54735); conditions: RFL-6
# [15] = molecular target: T1, cGMP-specific 3',5'-cyclic phosphodiesterase; experiment: Inhibitory concentration against phosphodiesterase 5 in rat fetal lung fibroblast (RFL-6) cells; type: cell-based
Structure (SMILES),Ki [2],bioavailability [8],bioavailability [9],pka [10],bioavailability [12],pKa [10],bioavailability [13],Pka [14],IC50 [15],Selectivity (RFL-6 [1]),Selectivity (RFL-6 [3]),Selectivity (RFL-6 [4]),Selectivity (RFL-6 [5]),Selectivity (RFL-6 [6]),Selectivity (RFL-6 [7]),ED50 (Canis familiaris),Selectivity (RFL-6 [11])
CN1CC(=O)N2[C@H](c3ccc4c(c3)OCO4)c3[nH]c4ccccc4c3C[C@@H]2C1=O,5 nM,,,,,,,,,> 2000,> 2000,,1000,> 2000,> 2000,,
Oc1c2c(nc3ccccc13)[C@@H](c1ccc3c(c1)CCO3)N(c1ccccn1)C2,0.12 nM,40%,69%,,,,,,,> 15000,> 15000,173,106,> 2500,> 15000,9.85 µg/kg,
Oc1c2c(nc3ccccc13)C(c1ccc3c(c1)CCO3)N(c1ccccn1)C2 (stereo unspecified),,,,5,,,,,,> 15000,> 15000,219,237,> 2500,> 15000,,
Cn1cncc1-c1ccc(N2Cc3c(nc4ccccc4c3O)C2c2ccc3c(c2)CCO3)nc1 (stereo unspecified),0.33 nM,,,,,,,,,> 15000,> 15000,2.6,10.3,,> 15000,,> 2500
Oc1c2c(nc3ccccc13)C(c1ccc3c(c1)CCO3)N(c1ccc(-n3ccnc3)cc1)C2 (stereo unspecified),0.51 nM,,,,,,,,,> 15000,> 15000,499,1840,> 2500,> 15000,,
O=c1c2c([nH]c3ccccc13)C(c1ccc3c(c1)CCO3)N(c1ccccn1)C2 (stereo unspecified),0.65 nM,,,,38%,,38%,,,,,,,,,,
CCCc1nn(C)c2c(=O)[nH]c(-c3cc(S(=O)(=O)N4CCN(C)CC4)ccc3OCC)nc12,,,,,,,,,,,,,,,,5.1 µg/kg,
Oc1c2c(nc3ccccc13)C(c1ccc3c(c1)CCO3)N(c1ccc(-c3ccccn3)nc1)C2 (stereo unspecified),6.43 nM,,,,,,,,,> 15000,> 15000,,,> 2500,> 15000,,
CCN(CC)CCOc1ccc(-c2cnc(N3Cc4c(nc5ccccc5c4O)C3c3ccc4c(c3)CCO4)nc2)cc1 (stereo unspecified),0.53 nM,,,,,,,,,,,,,,,,
Oc1c2c(nc3ccccc13)C(c1ccc3c(c1)CCO3)N(c1ccc(-c3cncn3Cc3ccccc3)cn1)C2 (stereo unspecified),0.17 nM,,,,,,,,,4560,> 15000,57.6,68.9,> 2500,> 15000,,

# Now from value to compound, other results behind:
Ki [2],bioavailability [8],bioavailability [9],pka [10],bioavailability [12],pKa [10],bioavailability [13],Pka [14],IC50 [15],Structure (SMILES),Selectivity (RFL-6 [1]),Selectivity (RFL-6 [3]),Selectivity (RFL-6 [4]),Selectivity (RFL-6 [5]),Selectivity (RFL-6 [6]),Selectivity (RFL-6 [7]),ED50 (Canis familiaris),Selectivity (RFL-6 [11])
0.19 nM,,,,,,,,,Oc1c2c(nc3ccccc13)C(c1ccc3occc3c1)N(c1ncc(-c3ccccn3)cn1)C2 (stereo unspecified),> 15000,> 15000,22.6,22.3,2500,15000,,
0.24 nM,,,,,,,,,Cc1ncc(-c2cnc(N3Cc4c(nc5ccccc5c4O)C3c3ccc4c(c3)CCO4)nc2)n1Cc1ccccc1 (stereo unspecified),> 15000,> 15000,366,359,> 2500,> 15000,,
0.52 nM,,,,,,,,,COc1ccc(-c2cnc(N3Cc4c(nc5ccccc5c4O)C3c3ccc4c(c3)CCO4)nc2)cc1 (stereo unspecified),,,,,,,,
0.22 nM,,,,,,,,,Oc1c2c(nc3ccccc13)C(c1ccc3c(c1)CCO3)N(c1ncc(-c3ccncc3)cn1)C2 (stereo unspecified),> 15000,> 15000,10.5,12.1,> 2500,> 15000,,
0.29 nM,,,,,,,,,Oc1c2c(nc3ccccc13)C(c1ccc3c(c1)OCO3)N(c1ncc(-c3cccnc3)cn1)C2 (stereo unspecified),> 15000,> 15000,9.3,7.6,> 2500,> 15000,,
,,,,12%,4.4,,,,Oc1c2c(nc3ccccc13)C(c1ccc3c(c1)CCO3)N(c1ncccn1)C2 (stereo unspecified),> 15000,> 15000,755,310,> 2500,> 15000,,
0.15 nM,,,,39%,,,,,Oc1c2c(nc3ccccc13)C(c1ccc3c(c1)CCO3)N(c1ccc(-c3ccccn3)cn1)C2 (stereo unspecified),> 15000,> 15000,93,69.2,> 2500,> 15000,,
0.36 nM,,,,,,,,,Oc1c2c(nc3ccccc13)C(c1ccc3c(c1)CCO3)N(c1ncc(-c3cccnc3)cn1)C2 (stereo unspecified),> 15000,> 15000,127,66.5,> 2500,> 15000,,
,,,,31.3%,,,9.24,,Oc1c2c(nc3ccccc13)C(c1ccc3c(c1)CCO3)N(c1ncc(-c3ccccn3)cn1)C2 (stereo unspecified),> 15000,> 15000,,,,> 15000,,
0.019 nM,,,,,,,,,Oc1c2c(nc3ccccc13)[C@@H](c1ccc3c(c1)CCO3)N(c1ncc(-c3ccccn3)cn1)C2,> 15000,> 15000,99,67,> 2500,> 15000,8.03 µg/kg,
,,,,,,,,1.75 nM,Oc1c2c(nc3ccccc13)C(c1ccc3c(c1)OCO3)N(c1ccc(-n3ccnc3)cc1)C2 (stereo unspecified),> 10300,> 4870,20.1,13.2,> 2500,> 15000,,
,,,,,,,,1.9 nM,Oc1c2c(nc3ccccc13)C(c1ccc3c(c1)CCO3)N(c1ncc(Br)cn1)C2 (stereo unspecified),> 15000,> 15000,35.7,39.2,> 2500,> 15000,,
0.24 nM,,,,0%,,,,,Cc1ncc(-c2cnc(N3Cc4c(nc5ccccc5c4O)C3c3ccc4c(c3)CCO4)nc2)n1C (stereo unspecified),> 15000,> 15000,237,219,> 2500,> 15000,,
